In experiment [1] the target is T1, CREB-binding protein (Homo sapiens, UniProt Q92793). Kind of experiment: Inhibition of CBP BRD (unknown origin) by TR-FRET assay. On the technique in general: In TR-FRET formats the signal depends on donor and acceptor labels being close together.
Target sequence in this assay (Q92793 whole entry): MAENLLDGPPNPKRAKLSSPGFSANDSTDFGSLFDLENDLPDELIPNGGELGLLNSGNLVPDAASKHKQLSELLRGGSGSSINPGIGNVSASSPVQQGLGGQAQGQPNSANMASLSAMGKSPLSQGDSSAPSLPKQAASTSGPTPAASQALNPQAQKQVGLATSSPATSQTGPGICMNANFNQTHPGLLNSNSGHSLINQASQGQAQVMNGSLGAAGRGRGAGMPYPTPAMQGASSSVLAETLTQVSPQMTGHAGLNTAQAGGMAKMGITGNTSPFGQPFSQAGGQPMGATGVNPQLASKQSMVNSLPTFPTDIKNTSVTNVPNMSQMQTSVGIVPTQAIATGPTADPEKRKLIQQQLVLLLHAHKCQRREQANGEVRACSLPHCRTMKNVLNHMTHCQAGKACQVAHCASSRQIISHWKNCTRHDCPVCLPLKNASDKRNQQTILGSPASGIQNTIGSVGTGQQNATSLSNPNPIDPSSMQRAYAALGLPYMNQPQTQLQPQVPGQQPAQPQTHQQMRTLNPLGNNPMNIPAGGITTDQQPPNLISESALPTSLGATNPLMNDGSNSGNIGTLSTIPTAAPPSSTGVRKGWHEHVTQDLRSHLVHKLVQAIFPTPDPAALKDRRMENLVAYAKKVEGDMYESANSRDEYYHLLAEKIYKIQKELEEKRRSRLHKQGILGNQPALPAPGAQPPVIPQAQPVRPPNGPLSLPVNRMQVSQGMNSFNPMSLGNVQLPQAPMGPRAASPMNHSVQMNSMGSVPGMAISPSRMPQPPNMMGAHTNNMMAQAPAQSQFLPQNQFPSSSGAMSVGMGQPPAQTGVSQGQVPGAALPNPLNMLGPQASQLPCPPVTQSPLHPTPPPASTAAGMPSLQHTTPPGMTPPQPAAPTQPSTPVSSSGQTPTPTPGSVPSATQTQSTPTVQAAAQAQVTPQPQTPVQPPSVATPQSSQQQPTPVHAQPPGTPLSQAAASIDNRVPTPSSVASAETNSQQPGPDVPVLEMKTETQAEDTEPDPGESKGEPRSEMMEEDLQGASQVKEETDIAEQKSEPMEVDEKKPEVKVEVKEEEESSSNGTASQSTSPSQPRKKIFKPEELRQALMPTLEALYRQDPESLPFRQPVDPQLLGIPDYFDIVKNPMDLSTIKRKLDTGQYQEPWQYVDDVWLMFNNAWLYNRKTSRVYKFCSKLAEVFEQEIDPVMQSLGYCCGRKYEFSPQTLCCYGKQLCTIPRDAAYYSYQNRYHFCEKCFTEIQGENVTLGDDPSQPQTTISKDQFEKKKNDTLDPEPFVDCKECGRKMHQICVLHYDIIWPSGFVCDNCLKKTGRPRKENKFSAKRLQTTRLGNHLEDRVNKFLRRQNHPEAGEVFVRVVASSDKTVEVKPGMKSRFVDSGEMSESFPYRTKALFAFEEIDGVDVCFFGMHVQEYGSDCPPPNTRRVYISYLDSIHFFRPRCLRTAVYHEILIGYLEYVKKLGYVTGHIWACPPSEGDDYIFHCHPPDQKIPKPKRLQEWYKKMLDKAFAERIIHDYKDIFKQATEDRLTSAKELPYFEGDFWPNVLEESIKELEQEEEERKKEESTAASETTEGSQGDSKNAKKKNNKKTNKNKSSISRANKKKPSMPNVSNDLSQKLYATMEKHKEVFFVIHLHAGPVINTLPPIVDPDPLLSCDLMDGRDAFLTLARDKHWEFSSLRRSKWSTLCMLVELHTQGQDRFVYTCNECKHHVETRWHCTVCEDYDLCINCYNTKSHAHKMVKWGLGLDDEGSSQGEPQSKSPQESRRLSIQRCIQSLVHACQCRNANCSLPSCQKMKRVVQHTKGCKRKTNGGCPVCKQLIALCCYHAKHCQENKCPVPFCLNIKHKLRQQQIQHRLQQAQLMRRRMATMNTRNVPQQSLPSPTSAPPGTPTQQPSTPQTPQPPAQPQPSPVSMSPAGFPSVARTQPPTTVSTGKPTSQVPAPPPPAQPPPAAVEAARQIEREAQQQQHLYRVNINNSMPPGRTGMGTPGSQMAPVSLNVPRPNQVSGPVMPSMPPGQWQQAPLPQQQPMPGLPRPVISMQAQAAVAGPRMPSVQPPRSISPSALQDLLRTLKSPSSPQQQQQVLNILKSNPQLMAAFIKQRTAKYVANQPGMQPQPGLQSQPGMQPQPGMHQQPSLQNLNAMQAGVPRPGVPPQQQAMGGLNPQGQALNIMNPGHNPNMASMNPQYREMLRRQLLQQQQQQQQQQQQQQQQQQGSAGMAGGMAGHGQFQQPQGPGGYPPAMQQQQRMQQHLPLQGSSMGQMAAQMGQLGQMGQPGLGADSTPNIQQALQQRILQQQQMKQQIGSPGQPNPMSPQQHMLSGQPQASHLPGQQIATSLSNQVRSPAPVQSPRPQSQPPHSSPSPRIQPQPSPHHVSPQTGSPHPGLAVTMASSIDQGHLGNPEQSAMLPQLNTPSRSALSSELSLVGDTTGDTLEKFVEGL
The test system of experiment [2] is MV4-11. As to the kind of experiment: Antiproliferative activity against human MV4-11 cells at 6.25 uM incubated for 6 days relative to control. Type of experiment: functional. Particulars: MV4-11, 144 h, time 6 day. In short, it runs like this: (§1)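 MV4-11 AML cells exposed to test agent at 6.25 or 1.56 µM for 6 days; viability read as percent growth inhibition versus control; inhibition rates are means of at least two determinations.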

Experiment [3] relates to MV4-11. As to the kind of experiment: Antiproliferative activity against human MV4-11 cells at 1.56 uM incubated for 6 days relative to control. Type of experiment: functional. The settings on record: MV4-11, 144 h, time 6 day. In short, it runs like this:
as §1

Experiment [4] has as its system MV4-11. As to the kind of experiment: Antiproliferative activity against human MV4-11 cells incubated for 6 days relative to control. Type of experiment: functional, cell-based. Particulars: MV4-11, 144 h. In short, it runs like this:
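MV4-11 cells treated for 6 days; IC50 derived for agents giving over 50% growth inhibition at 1.56 µM; values reported with ± error.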

Experiment [5] has as its target T1, CREB-binding protein. As to the kind of experiment: Inhibition of GST-tagged CBP BRD (unknown origin) incubated for 30 mins by HTRF assay.
Target sequence in this assay (Q92793 whole entry): as above
The target of experiment [6] is T2, Bromodomain-containing protein 4 (Homo sapiens, UniProt O60885). As to the kind of experiment: Inhibition of BRD4 BD1 (unknown origin) by ALPHAScreen assay. On the technique in general: Alpha assays give light when donor and acceptor beads are brought close together.
For experiment [7], the target named is T1, CREB-binding protein. As to the kind of experiment: Binding affinity to CBP BRD (unknown origin) by microscale thermophoresis assay. In general terms: In MST a laser heats a spot of the sample, and binding alters the fluorescence response.
Target sequence in this assay (Q92793 whole entry): as above
Experiment [8] deals with T2, Bromodomain-containing protein 4. Kind of experiment: Inhibition of BRD4 BD2 (unknown origin) by ALPHAScreen assay.
For experiment [9], the target named is T1, CREB-binding protein. As to the kind of experiment: Inhibition of CBP in human MV4-11 cells assessed as decrease in c-myc protein expression incubated for 12 hrs by Western blot analysis. The experiment is classed as cell-based. The settings on record: dose microM 0.25-2, time 12.0 hrs. In short, it runs like this:
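MV4-11 cells treated at 0, 0.25, 0.5, 1 and 2 µM for 12 h; c-Myc protein level assessed by Western blot.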
Target sequence in this assay (Q92793 2-2442 limits assumed): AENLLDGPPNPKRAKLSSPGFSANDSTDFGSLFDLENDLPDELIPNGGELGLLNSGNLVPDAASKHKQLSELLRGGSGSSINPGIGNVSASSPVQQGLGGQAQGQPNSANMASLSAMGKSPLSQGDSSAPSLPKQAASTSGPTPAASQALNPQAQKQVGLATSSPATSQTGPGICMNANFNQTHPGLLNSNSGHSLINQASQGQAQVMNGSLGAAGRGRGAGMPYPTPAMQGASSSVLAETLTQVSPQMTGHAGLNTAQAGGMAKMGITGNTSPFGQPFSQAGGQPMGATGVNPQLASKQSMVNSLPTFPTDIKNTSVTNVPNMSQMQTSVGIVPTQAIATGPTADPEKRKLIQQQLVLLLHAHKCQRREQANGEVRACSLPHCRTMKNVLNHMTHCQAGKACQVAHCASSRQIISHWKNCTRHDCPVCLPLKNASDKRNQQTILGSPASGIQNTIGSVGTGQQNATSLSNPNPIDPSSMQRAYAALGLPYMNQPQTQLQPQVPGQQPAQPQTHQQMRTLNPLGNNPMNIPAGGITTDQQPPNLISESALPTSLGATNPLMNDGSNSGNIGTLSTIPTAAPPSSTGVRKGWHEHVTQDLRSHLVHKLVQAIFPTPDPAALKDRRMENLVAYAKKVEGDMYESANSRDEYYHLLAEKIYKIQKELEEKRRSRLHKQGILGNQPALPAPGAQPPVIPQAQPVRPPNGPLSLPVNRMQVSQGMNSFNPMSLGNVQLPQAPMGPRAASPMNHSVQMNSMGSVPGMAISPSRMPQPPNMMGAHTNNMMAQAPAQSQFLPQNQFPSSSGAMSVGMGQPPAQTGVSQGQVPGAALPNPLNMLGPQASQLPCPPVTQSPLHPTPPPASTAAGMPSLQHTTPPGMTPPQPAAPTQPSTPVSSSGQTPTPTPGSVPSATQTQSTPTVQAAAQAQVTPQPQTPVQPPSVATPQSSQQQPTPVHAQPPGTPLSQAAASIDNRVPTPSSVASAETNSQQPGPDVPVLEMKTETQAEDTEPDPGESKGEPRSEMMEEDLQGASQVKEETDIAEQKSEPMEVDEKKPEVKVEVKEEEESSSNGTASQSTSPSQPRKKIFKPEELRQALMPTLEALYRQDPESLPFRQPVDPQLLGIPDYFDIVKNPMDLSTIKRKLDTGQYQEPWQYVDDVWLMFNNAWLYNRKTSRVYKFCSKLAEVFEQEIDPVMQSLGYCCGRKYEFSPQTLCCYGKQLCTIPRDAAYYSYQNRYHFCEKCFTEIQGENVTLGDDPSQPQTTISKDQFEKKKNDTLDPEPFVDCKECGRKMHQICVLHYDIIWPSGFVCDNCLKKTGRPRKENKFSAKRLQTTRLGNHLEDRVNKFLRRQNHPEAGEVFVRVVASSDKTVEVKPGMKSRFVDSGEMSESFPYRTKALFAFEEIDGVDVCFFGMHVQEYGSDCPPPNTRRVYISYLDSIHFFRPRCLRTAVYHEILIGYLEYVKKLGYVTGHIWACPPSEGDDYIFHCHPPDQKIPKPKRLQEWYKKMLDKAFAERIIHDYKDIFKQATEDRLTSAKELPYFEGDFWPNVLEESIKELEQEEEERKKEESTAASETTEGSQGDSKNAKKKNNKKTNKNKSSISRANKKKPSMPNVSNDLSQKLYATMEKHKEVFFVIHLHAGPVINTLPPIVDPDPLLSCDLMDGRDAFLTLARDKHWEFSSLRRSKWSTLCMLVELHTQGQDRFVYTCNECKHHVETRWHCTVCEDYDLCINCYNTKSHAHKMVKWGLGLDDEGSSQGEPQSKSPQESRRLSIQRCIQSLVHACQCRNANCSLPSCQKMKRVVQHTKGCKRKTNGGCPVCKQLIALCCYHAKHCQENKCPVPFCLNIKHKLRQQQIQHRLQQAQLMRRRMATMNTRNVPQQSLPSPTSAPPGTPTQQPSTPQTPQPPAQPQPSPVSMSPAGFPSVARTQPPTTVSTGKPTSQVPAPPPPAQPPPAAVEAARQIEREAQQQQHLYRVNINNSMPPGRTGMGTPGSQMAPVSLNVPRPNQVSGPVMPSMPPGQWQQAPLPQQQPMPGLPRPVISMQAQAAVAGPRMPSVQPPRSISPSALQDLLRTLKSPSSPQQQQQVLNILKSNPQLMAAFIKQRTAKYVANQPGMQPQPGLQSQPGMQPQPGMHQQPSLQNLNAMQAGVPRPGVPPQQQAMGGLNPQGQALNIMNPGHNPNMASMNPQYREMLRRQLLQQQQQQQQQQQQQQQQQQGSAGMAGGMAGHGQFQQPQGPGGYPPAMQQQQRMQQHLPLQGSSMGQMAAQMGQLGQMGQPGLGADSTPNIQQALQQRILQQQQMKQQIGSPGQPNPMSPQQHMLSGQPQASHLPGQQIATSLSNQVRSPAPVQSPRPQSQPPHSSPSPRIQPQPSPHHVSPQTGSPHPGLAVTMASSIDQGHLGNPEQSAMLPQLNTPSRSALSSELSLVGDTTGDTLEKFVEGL

The species named for experiment [10] is Homo sapiens. Kind of experiment: Selectivity index, ratio of IC50 for BR4 BD1 (unknown origin) to IC50 for CBP BRD (unknown origin).
For experiment [11], the species on record is Homo sapiens. As to the kind of experiment: Selectivity index, ratio of IC50 for BR4 BD2 (unknown origin) to IC50 for CBP BRD (unknown origin).

Molecules are shown by their SMILES.

The term IC50 denotes the concentration needed to halve the response being measured. High values mean weaker potency in that assay, low ones greater potency in that assay. As usually defined, the inhibition is how much of the control response was suppressed. In general, Kd refers to the free concentration of one partner at which half of the binding sites on the other are occupied at equilibrium, for simple one-to-one binding. Read a low Kd as tighter binding.

`CNC(=O)N1CCCc2ccc(NC(=O)c3ccc(-c4ccncc4)cc3)cc21` returned an IC50 in [1] of 89.2 nM. In experiment [2], this compound yielded an inhibition at 6.25 µM of 88.7%. The compound also displayed an inhibition at 1.56 µM in [3] of 37.6%.

`CNC(=O)N1CCCc2ccc(NC(=O)c3cccc(-c4cn[nH]c4)c3)cc21`: the IC50 in experiment [1] is 91.3 nM. In experiment [2], this compound gave an inhibition at 6.25 µM of 77.7%. The compound further showed an inhibition at 1.56 µM in [3] of 27.9%.

Consider `CNC(=O)N1CCCc2ccc(NC(=O)c3cccc(-c4ccn(C(C)=O)n4)c3)cc21`, for which the IC50 in experiment [1] was 94.6 nM. The compound further showed an inhibition at 6.25 µM in experiment [2] of 87.6%. Further, in [3], the inhibition at 1.56 µM was 27.6%.

Turning to `CNC(=O)N1CCCc2ccc(NC(=O)c3ccc(-c4ccccc4)cc3)cc21`, in experiment [1], the IC50 was determined as 195 nM. The compound further returned an inhibition at 6.25 µM in experiment [2] of 74.3%. Besides, the inhibition at 1.56 µM in [3] turned out to be 19.6%.

For `CNC(=O)N1CCCc2ccc(NC(=O)c3ccc(-c4cccnc4)cc3)cc21`, the IC50 is 53.7 nM in experiment [1] and 1160 nM in experiment [4]. This compound had an inhibition at 6.25 µM in [2] of 92.1%. Further, in experiment [3], the inhibition at 1.56 µM is 62.5%.

Consider `CNC(=O)N1CCCc2ccc(NC(=O)c3ccc(-c4cnn(C(C)=O)c4)cc3)cc21`, for which the concentration for half-maximal inhibition (IC50) in [1] was determined as 85.2 nM. In addition, 6.25 µM produced 83.8% inhibition in experiment [2]. The inhibition at 1.56 µM in [3] was determined as 23.9%.

`COC(=O)N1CCCc2ccc(NC(=O)C3CC=CCC3C(=O)O)cc21` (centres undefined) gave an IC50 in [5] of 2300 nM. That is a single-digit micromolar value.

Take `CNC(=O)N1CCCc2ccc(NC(=O)c3cccc(-c4ccncc4)c3)cc21`: the half-maximal inhibitory concentration (IC50) in experiment [5] and in experiment [1] was 63.3 nM each time.

Consider `CNC(=O)N1CCCc2ccc(NC(=O)c3ccc(-c4cc[nH]n4)cc3)cc21`, for which the half-maximal inhibitory concentration (IC50) in experiment [6] turned out to be 8400 nM; in [1], 19.5 nM; in experiment [8], 19000 nM; in experiment [4], 550 nM. This compound had a Kd in [7] of 25.4 nM. For the same compound, in experiment [2], the inhibition at 6.25 µM came out at 99.1%. This compound returned an inhibition at 1.56 µM in experiment [3] of 92.5%. For the same compound, the inhibition result in [9] was “Dose-dependent effect”. Besides, the Ratio IC50 in [10] and in [11] was more than 400 throughout.

In turn, `CNC(=O)N1CCCc2ccc(NC(=O)c3ccc(-c4ccn(S(C)(=O)=O)n4)cc3)cc21` showed an IC50 in experiment [1] of 74.4 nM. For the same compound, in experiment [2], the inhibition at 6.25 µM worked out at 57.2%. Besides, the inhibition at 1.56 µM in experiment [3] was 8.81%.

For the compound `CNC(=O)N1CCCc2ccc(NC(=O)c3ccccc3-c3ccccc3)cc21`, the half-inhibitory concentration (IC50) in experiment [5] turned out to be 213 nM. This compound also gave an inhibition at 6.25 µM in [2] of 1.39%. Besides, 1.56 µM produced 2.83% inhibition in [3].

With `CNC(=O)N1CCCc2ccc(NC(=O)c3cccc(-c4cnn(C)c4)c3)cc21`, the concentration for half-maximal inhibition (IC50) in [1] stood at 55.4 nM; in [4], 1040 nM. Besides, at 6.25 µM the inhibition in [2] was 93.5%. This compound came in with an inhibition at 1.56 µM in experiment [3] of 71.2%.

`CNC(=O)N1CCCc2ccc(NC(=O)c3ccc(-c4ccccn4)cc3)cc21` showed an IC50 in experiment [1] of 102 nM. In [2], the inhibition at 6.25 µM came to 79.2%. In [3], this compound yielded an inhibition at 1.56 µM of 31.9%.

`CNC(=O)N1CCCc2ccc(NC(=O)c3cccc(-c4ccn(S(C)(=O)=O)n4)c3)cc21` had an IC50 in experiment [1] of 103 nM. This compound also came in with an inhibition at 6.25 µM in experiment [2] of 37%. The compound further gave an inhibition at 1.56 µM in [3] of 4.03%.

`CNC(=O)N1CCCc2ccc(NC(=O)c3ccc(-c4ccn(C(C)=O)n4)cc3)cc21` showed a concentration for half-maximal inhibition (IC50) in experiment [1] of 52.3 nM. Moreover, the inhibition at 6.25 µM in experiment [2] was 91.3%. Also, in [3], testing at 1.56 µM gave an inhibition of 35.8%.

As for `C[C@@H]1CC(=O)Nc2cccc(-c3ccc4c(c3)c(-c3cnn(C)c3)nn4C)c2N1`, the values for the IC50 in experiment [6] and in [8] were 12000 nM and 18800 nM, respectively.

Take `CNC(=O)N1CCCc2ccc(NC(=O)c3ccc(-c4cnn(C)c4)cc3)cc21`: the 50% inhibitory concentration (IC50) in [1] is 37.4 nM; in experiment [4], 730 nM. The compound further had an inhibition at 6.25 µM in [2] of 94.4%. Testing at 1.56 µM in [3] gave an inhibition of 77.3%.

In the case of `CNC(=O)N1CCCc2ccc(NC(=O)c3ccc(-c4cn[nH]c4)cc3)cc21`, the figures for the IC50 in [1] and in experiment [4] were 47.7 nM and 870 nM, respectively. In [2], this compound registered an inhibition at 6.25 µM of 98.3%. For the same compound, in [3], at 1.56 µM the inhibition was 73.5%.

Regarding `CNC(=O)N1CCCc2ccc(NC(=O)c3cccc(-c4cnn(C(C)=O)c4)c3)cc21`, in experiment [1], the concentration for half-maximal inhibition (IC50) turned out to be 76.5 nM. Further, at 6.25 µM the inhibition in experiment [2] was 82%. The compound also gave an inhibition at 1.56 µM in [3] of 33.5%.

`CNC(=O)N1CCCc2ccc(NC(=O)c3cccc(-c4cc[nH]n4)c3)cc21` gave a 50% inhibitory concentration (IC50) in [1] of 92.9 nM. In experiment [2], this compound came in with an inhibition at 6.25 µM of 89.7%. The same compound gave an inhibition at 1.56 µM in experiment [3] of 27.3%.

In turn, `CNC(=O)N1CCCc2ccc(NC(=O)c3cccc(-c4ccccc4)c3)cc21` yielded a half-inhibitory concentration (IC50) in experiment [5] of 8410 nM. Besides, the inhibition at 6.25 µM in experiment [2] is 60.4%. Also, the inhibition at 1.56 µM in [3] amounted to 10.7%.

In the case of `CNC(=O)N1CCCc2ccc(NC(=O)c3ccc(-c4ccn(C)n4)cc3)cc21`, the half-maximal inhibitory concentration (IC50) was determined as 40.2 nM in [1] and 830 nM in [4]. In addition, the inhibition at 6.25 µM in experiment [2] was determined as 97%. In experiment [3], this compound came in with an inhibition at 1.56 µM of 72.2%.

`CNC(=O)N1CCCc2ccc(NC(=O)c3cccc(-c4cnn(S(C)(=O)=O)c4)c3)cc21` registered an IC50 in experiment [1] of 286 nM. Testing at 6.25 µM in [2] gave an inhibition of 18%. The inhibition at 1.56 µM in experiment [3] turned out to be 1.6%.

Take `CNC(=O)N1CCCc2ccc(NC(=O)c3cccc(-c4ccn(C)n4)c3)cc21`: the IC50 in [1] was 45.7 nM; in [4], 980 nM. 6.25 µM produced 99.5% inhibition in experiment [2]. Also, the inhibition at 1.56 µM in experiment [3] was determined as 70.5%.

In [1], `CNC(=O)N1CCCc2ccc(NC(=O)c3ccc(-c4cnn(S(C)(=O)=O)c4)cc3)cc21` came in with an IC50 of 93.1 nM. The compound further showed an inhibition at 6.25 µM in experiment [2] of 40.2%. In experiment [3], the inhibition at 1.56 µM was determined as 4.5%.

For the origin of these results see ChEMBL document CHEMBL4699476, “Structure-based drug optimization and biological evaluation of tetrahydroquinolin derivatives as selective and potent CBP bromodomain inhibitors” (Bioorg Med Chem Lett, 2020).
